Source: the array DNA melting data of Ke et al. (doi:10.1101/2024.01.08.574731)

Assays:
[1] = folding enthalpy; higher = less favourable; fluorescence melt of hairpins on a sequencing array, two-state fit; details: sodium 0.088 M
Procedure, shortened: (§1)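 Bootstrapped two-state fits yielded melting temperature and folding enthalpy for library hairpins. Cy3 fluorescence, with annealed Cy3 and quencher oligos, was imaged on a sequenced MiSeq flow cell in 50 mM Na-HEPES pH 8.0, 25 mM NaCl in 2.5 °C steps up to 60 °C, and normalised to pre-quench Cy3 and to control constructs. Four replicates were combined by inverse variance, and fitted temperatures were raised by 9.35 °C to match UV melts.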

[2] = melting temperature; fluorescence melt of hairpins on a sequencing array, two-state fit, raised by 9.35 °C to match UV melts; details: sodium 0.088 M
Procedure, shortened: as §1

Sequence	folding enthalpy [1] [kcal/mol]	Tm [2] [°C]
CGCAGCGGAAACGCAGCG (((.(((....))).)))	-29.9	68.5
CGCCACGGAAACGTGCG (((.(((....))))))	-24.7	54.4
CGCCACGGAAACGTTGCG (((.(((....))).)))	-33.4	51.1
CGCCCCGGAAACGGCGCG (((.(((....))).)))	-36.5	52.1
CGCCCGGAAACGGATGCG ((((((....)))..)))	-25	48.4
CGCCCGGAAACGGCAGCG ((((((....)))..)))	-30.7	48.7
CGCCCGGAAACGGCGCG ((((((....))).)))	-26.8	58.4
CGCCCGGAAACGGTGCG ((((((....))).)))	-31.7	57.9
CGCCTCGGAAACGAAGCG (((.(((....))).)))	-25.9	48.3
CGCCTGCGGAAACGCGCG (((..(((....))))))	-16.9	42.1
CGCGCGGAAACGCCTGCG ((((((....)))..)))	-17.2	46.8
CGCGCGGAAACGCTAGCG ((((((....)))..)))	-31	55.6
CGCGGAAAAACCGCG ((...........))	-29.7	65.7
CGCGGAACGGTCCGCG ((((((....))))))	-38.7	61.6
CGCGGAAGCTCCGCG ((((((...))))))	-26.3	68.8
CGCGGAATAGTCCGCG ((((((....))))))	-25.5	68.5
CGCGGAATGATCCGCG ((((((....))))))	-39.7	62.5
CGCGGAATGGTCCGCG ((((((....))))))	-30.2	69
CGCGGACAATTCCGCG ((((((....))))))	-30.5	62.2
CGCGGACCTTCCGCG ((((((...))))))	-28.5	69.2
CGCGGACGAATCCGCG ((((((....))))))	-33.2	68.5
CGCGGACGATCCGCG ((((((...))))))	-35.3	63.2
CGCGGACGCTCCGCG ((((((...))))))	-31.7	66.6

Sequence	folding enthalpy [1] [kcal/mol]	Tm [2] [°C]
CGCGGACTGTCCGCG ((((((...))))))	-42.3	64.7
CGCGGATAGTTCCGCG ((((((....))))))	-35.4	68.5
CGCGGATGATTCCGCG ((((((....))))))	-31.2	69.3
CGCGGATTGCTCCGCG ((((((....))))))	-48.8	64.9
CGCGGTCGGAAACGAGCG (((..(((....))))))	-15.1	56.1
CGCGTCGGAAACGAAGCG (((.(((....))).)))	-34	56.7
CGCTAGCGGAAACGCGCG (((..(((....))))))	-25.3	52.7
CGCTCCGGAAACGGCGCG (((.(((....))).)))	-39.5	56.9
CGCTCGGAAACGATTGCG ((((((....)))..)))	-25.4	39.8
CGCTTCGGAAACGAGGCG (((.(((....))).)))	-42.4	55.9
CGCTTTCGGAAACGAGCG (((..(((....))))))	-24.9	36.1
CGGACCGGAAACGGCCCG (((.(((....))).)))	-39.9	56.4
CGGACGGAAACGTCTCCG ((((((....)))..)))	-11.3	35.7
CGGACGGAAACGTGTCCG ((((((....)))..)))	-32.8	49.5
CGGAGCCGGAAACGGCCG (((..(((....))))))	-11.2	46.6
CGGCCACGGAAACGTCCG (((..(((....))))))	-10.4	33.6
CGGCCCGGAAACGGTCCG (((.(((....))).)))	-45.1	55.3
CGGCCGGAAACGGATCCG ((((((....)))..)))	-22	39.8
CGGCCGGAAACGGGCCCG ((((((....)))..)))	-9.66	46.8
CGGCCGGAAACGGGTCCG ((((((....)))..)))	-18.6	50.4
CGGCCGGAAACGGTCCCG ((((((....)))..)))	-13.1	41
CGGCCTCGGAAACGACCG (((..(((....))))))	-18.7	34.5
CGGCGCGGAAACGCACCG (((.(((....))).)))	-29.3	67.4

Sequence	folding enthalpy [1] [kcal/mol]	Tm [2] [°C]
CGGCGCGGAAACGCCCCG (((.(((....))).)))	-17.5	52
CGGCTTCGGAAACGACCG (((..(((....))))))	-18.2	37.9
CGGGAACGGAAACGTCCG (((..(((....))))))	-22.2	43.1
CGGGCACGGAAACGTCCG (((..(((....))))))	-19.9	38.9
CGGGCGGAAACGCATCCG ((((((....)))..)))	-15.9	44.3
CGGGGACGGAAACGTCCG (((..(((....))))))	-7.9	50.2
CGGGGGCGGAAACGCCCG (((..(((....))))))	-6.12	52.2
CGGGTACGGAAACGTCCG (((..(((....))))))	-20	40
CGGGTCGGAAACGAACCG (((.(((....))).)))	-42.8	59.6
CGGTAGCGGAAACGCCCG (((..(((....))))))	-23.4	48.7
CGGTCGCGGAAACGCCCG (((..(((....))))))	-20.9	47.1
CGGTCGGAAACGAACCG ((((((....))).)))	-33.3	51.6
CGGTCGGAAACGAATCCG ((((((....)))..)))	-25.8	37
CGGTCGGAAACGACCCG ((((((....))).)))	-10	51.5
CGGTCGGAAACGAGCCCG ((((((....)))..)))	-14	37.5
CGGTGCCGGAAACGGCCG (((..(((....))))))	-9.28	47.5
CGGTTCGGAAACGACCCG (((.(((....))).)))	-33	50
CGGTTCGGAAACGACCG (((.(((....))))))	-35.6	50.6
CGTAAGCGGAAACGCACG (((..(((....))))))	-22.6	41.8
CGTACCCGGAAACGGACG (((..(((....))))))	-12.3	31.8
CGTACGGAAACGTCACG ((((((....))).)))	-22.6	38.4
CGTACGGAAACGTGTACG ((((((....)))..)))	-25.2	41.5
CGTACGGAAACGTTCACG ((((((....)))..)))	-18.6	39

Sequence	folding enthalpy [1] [kcal/mol]	Tm [2] [°C]
CGTATCGGAAACGAAACG (((.(((....))).)))	-37.5	42.5
CGTCACGGAAACGTAACG (((.(((....))).)))	-43.1	41.6
CGTCACGGAAACGTCACG (((.(((....))).)))	-19.8	39.3
CGTCAGCGGAAACGCACG (((..(((....))))))	-15.4	40.6
CGTCCCGGAAACGGACG (((.(((....))))))	-27.7	53.2
CGTCCGGAAACGGAAACG ((((((....)))..)))	-20.9	40.5
CGTCCGGAAACGGAACG ((((((....))).)))	-24.9	49.9
CGTCCGGAAACGGACACG ((((((....)))..)))	-8.11	42.9
CGTCCGGAAACGGCCACG ((((((....)))..)))	-13	33.1
CGTCCGGAAACGGCTACG ((((((....)))..)))	-12.6	34
CGTCCGGAAACGGTACG ((((((....))).)))	-25.7	48.1
CGTCCGGAAACGGTCACG ((((((....)))..)))	-13.9	35.2
CGTCGGCGGAAACGCACG (((..(((....))))))	-18.3	46.1
CGTCTCCGGAAACGGACG (((..(((....))))))	-14.7	37.8
CGTCTCGGAAACGAACG (((.(((....))))))	-23.4	36.1
CGTCTCGGAAACGACACG (((.(((....))).)))	-31.2	35.5
CGTCTCGGAAACGATACG (((.(((....))).)))	-38	42.9
CGTCTGAAAAGACG (((((....)))))	-29.4	55.2
CGTGCCGGAAACGGGACG (((.(((....))).)))	-37.6	62.9
CGTGCGGAAACGCAGACG ((((((....)))..)))	-15.7	47.4
CGTGCGGAAACGCCCACG ((((((....)))..)))	-22.4	38.2
CGTGCGGAAACGCGCACG ((((((....)))..)))	-34.2	64
CGTGCGGAAACGCGGACG ((((((....)))..)))	-19.2	47
